Experimental data taken from ChEMBL document CHEMBL4325822, “Discovery of a tetrazolyl β-carboline with in vitro and in vivo osteoprotective activity under estrogen-deficient conditions” (Medchemcomm, 2018).
Values belong to the molecule of their own block, whether it stands above or below them. The source made the active and inactive calls. No cut-off for these calls is given here.

How the values were obtained:
[1] = system: Calvarial osteoblast; assay: Induction of osteoblast differentiation in Sprague-Dawley rat calvarial osteoblasts assessed as alkaline phosphatase activity at 0.000001 to 1 uM after 48 hrs using PNPP as substrate by spectrophotometric method relative to control; type: functional, cell-based
In short: (§1)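 Calvarial osteoblasts at 2 × 10³ cells/well. Treated 48 h with varied concentrations in differentiation medium (5% charcoal-treated FBS, 10 mM β-glycerophosphate, 50 µg·mL⁻¹ ascorbic acid). Total ALP read with PNPP substrate at 405 nm. Cell-free wells check for compound interference with substrate or absorbance.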

[2] = Induction of osteoblast differentiation in Sprague-Dawley rat calvarial osteoblasts assessed as alkaline phosphatase activity after 48 hrs using PNPP as substrate by spectrophotometric method; type: functional, cell-based; in short: as §1
[3] = system: Calvarial osteoblast; assay: Cytotoxicity against Sprague-Dawley rat calvarial osteoblasts assessed as reduction in cell viability at 0.000001 to 1 uM after 48 hrs by MTT assay; type: cell-based
In short: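 Osteoblasts came from pooled calvaria of 1-2-day-old Sprague-Dawley pups, isolated by sequential dispase/collagenase digestion. Cells were exposed to compound at 1 pM to 1 µM for 48 h, and viability was measured by MTT.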

[4] = Increase in OCN mRNA expression in Sprague-Dawley rat calvarial osteoblasts at 100 pM by RT-PCR method relative to control; type: functional, Calvarial osteoblast
In short: (§2)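 Primary calvarial osteoblasts were lysed in TRIzol after treatment, and total RNA was extracted. Transcripts were quantified by real-time PCR using the comparative CT (ΔΔCT) method.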

[5] = system: Calvarial osteoblast; assay: Increase in Runx2 protein expression in Sprague-Dawley rat calvarial osteoblasts at 100 pM after 48 hrs by Western blot analysis; type: functional, cell-based
In short: (§3)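 Rat calvarial osteoblasts (pooled 1–2-day pups, collagenase/dispase digests) at 60–70% confluence treated 48 h. Whole-cell lysates immunoblotted with primary antibody overnight at 4 °C, then HRP secondary, with ECL detection. Densitometry gives fold change normalized to β-actin versus untreated cells. Mean ± SEM of three independent experiments.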

[6] = Increase in Runx2 mRNA expression in Sprague-Dawley rat calvarial osteoblasts at 100 pM by RT-PCR method relative to control; type: functional, Calvarial osteoblast
[7] = Induction of osteoblast differentiation in Sprague-Dawley rat calvarial osteoblasts assessed as alkaline phosphatase activity at 100 pM after 48 hrs using PNPP as substrate by spectrophotometric method relative to control; type: functional; in short: as §1
[8] = system: Calvarial osteoblast; assay: Increase in OCN protein expression in Sprague-Dawley rat calvarial osteoblasts at 100 pM after 48 hrs by Western blot analysis; type: functional, cell-based; in short: as §3
[9] = system: Calvarial osteoblast; assay: Osteogenic activity in Sprague-Dawley rat calvarial osteoblasts assessed as mineralized nodule formation at 100 pM after 21 days by alizarin red-S staining based colorimetric method; type: functional
In short: (§4)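 Osteoblasts at 10,000–15,000 cells/cm² in duplicate plates, 21 days in differentiation medium, medium changed every 48 h. Cells fixed in 4% PFA, stained with alizarin red-S (40 mM, pH 4.5, 30 min) and photographed. Stain extracted with 10% acetic acid, pH brought to 4.5 with ammonium hydroxide, read at 405 nm, normalized to cell number.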

[10] = Increase in BMP2 mRNA expression in Sprague-Dawley rat calvarial osteoblasts at 100 pM by RT-PCR method relative to control; type: functional, Calvarial osteoblast; in short: as §2
[11] = system: Calvarial osteoblast; assay: Increase in BMP2 protein expression in Sprague-Dawley rat calvarial osteoblasts at 100 pM after 48 hrs by Western blot analysis; type: functional, cell-based
In short: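 Rat calvarial osteoblasts at 60-70% confluence were treated 48 h. Whole-cell lysates were blotted, blocked in 5% milk, and probed with primary antibody overnight at 4 °C, then with HRP secondary and ECL detection. Densitometry was normalized to β-actin; fold change versus untreated cells, three independent experiments, mean ± SEM.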

[12] = system: Calvarial osteoblast; assay: Osteogenic activity in Sprague-Dawley rat calvarial osteoblasts assessed as mineralized nodule formation at 100 pM after 21 days by alizarin red-S staining based light microscopic method; type: functional, cell-based; in short: as §4
[13] = system: Calvarial osteoblast; assay: Induction of osteoblast differentiation in Sprague-Dawley rat calvarial osteoblasts assessed as alkaline phosphatase activity at 10 nM after 48 hrs using PNPP as substrate by spectrophotometric method relative to control; type: functional; in short: as §1
[14] = Rattus norvegicus, Sprague-Dawley, Calvarial osteoblast, 48 h, read-out: EC50

SMILES: COC(=O)c1cc2c([nH]c3ccccc32)c(C(NCc2ccc(Cl)c(Cl)c2)c2nnnn2C(C)(C)C)n1 (stereo not drawn)
Emax [1]: inactive
EC50 ([2]; calvarial osteoblast): Not Active

SMILES: CCOC(=O)c1cc2c([nH]c3ccccc32)c(C=O)n1
Activity [3]: Non-Toxic
fold change (FC) [4]: 1.8 - 4.6
Activity [5]: Active
fold change (FC) [6]: 1.8 - 4.6
Emax at 0.0001 µM [7]: 65%
Activity [8]: Active
Activity [9]: 20%
fold change (FC) [10]: 1.8 - 4.6
EC50 [2, 14]: 613 nM
Activity [11]: Active

SMILES: COC(=O)c1cc2c([nH]c3ccccc32)c(C(NCc2ccccc2)c2nnnn2C(C)(C)C)n1 (stereo not drawn)
Emax at 0.0001 µM [7]: 29%
EC50 [2, 14]: 468 nM

SMILES: COC(=O)c1cc2c([nH]c3ccccc32)c(C(NCc2ccc(C)cc2)c2nnnn2C(C)(C)C)n1 (stereo not drawn)
Emax [1]: inactive
EC50 ([2]; calvarial osteoblast): Not Active

SMILES: COC(=O)c1cc2c([nH]c3ccccc32)c(C(NC(C)(C)C)c2nnnn2C(C)(C)C)n1 (stereo not drawn)
Emax [1]: inactive
EC50 ([2]; calvarial osteoblast): Not Active

SMILES: COC(=O)c1cc2c([nH]c3ccccc32)c(C(c2nnnn2C(C)(C)C)N2CCN(c3ncccn3)CC2)n1 (stereo not drawn)
Activity [3]: Non-Toxic
fold change (FC) [4]: 1.8 - 4.6
Activity [5]: Active
fold change (FC) [6]: 1.8 - 4.6
Emax at 0.0001 µM [7]: 80%
Activity [12]: Active
Activity [8]: Active
Activity [9]: 48%
fold change (FC) [10]: 1.8 - 4.6
EC50 [2, 14]: 3270 nM
Activity [11]: Active

SMILES: COC(=O)CNC(c1nc(C(=O)OC)cc2c1[nH]c1ccccc12)c1nnnn1C(C)(C)C (stereo not drawn)
Emax [1]: inactive
EC50 ([2]; calvarial osteoblast): Not Active

Results, then the molecule that gave them:

Emax [1]: inactive
EC50 ([2]; calvarial osteoblast): Not Active
SMILES: CCOC(=O)c1cc2c([nH]c3ccccc32)c(C(NC(C)(C)C)c2nnnn2C(C)(C)C)n1 (stereo not drawn)

Emax [1]: inactive
EC50 ([2]; calvarial osteoblast): Not Active
SMILES: CCOC(=O)c1cc2c([nH]c3ccccc32)c(C(c2nnnn2C(C)(C)C)N2CCN(c3ccc(F)cc3)CC2)n1 (stereo not drawn)

Emax [1]: inactive
EC50 ([2]; calvarial osteoblast): Not Active
SMILES: CCOC(=O)c1cc2c([nH]c3ccccc32)c(C(c2nnnn2C(C)(C)C)N2CCN(Cc3ccc4c(c3)OCO4)CC2)n1 (stereo not drawn)

Emax [1]: inactive
EC50 ([2]; calvarial osteoblast): Not Active
SMILES: CCOC(=O)c1cc2c([nH]c3ccccc32)c(C(c2nnnn2C(C)(C)C)N2CCN(C(=O)c3ccco3)CC2)n1 (stereo not drawn)

Emax [13]: inactive
EC50 ([2]; calvarial osteoblast): Not Active
SMILES: CCN1CCN(C(c2nc(C(=O)OC)cc3c2[nH]c2ccccc23)c2nnnn2C(C)(C)C)CC1 (stereo not drawn)

Emax [1]: inactive
EC50 ([2]; calvarial osteoblast): Not Active
SMILES: CCOC(=O)c1cc2c([nH]c3ccccc32)c(C(c2nnnn2C(C)(C)C)N2CCOCC2)n1 (stereo not drawn)
